From ChEMBL document CHEMBL4130515, “Identification of Privileged Antichlamydial Natural Products by a Ligand-Based Strategy” (J Nat Prod, 2017)
In brackets after ≈: the same amount, converted by molar mass. Counter-ions that a name gives are not always drawn.

Key:
Chlamydia pneumoniae [1] = test: Antichlamydial activity against Chlamydia pneumoniae K7 infected in HL cells assessed as chlamydial inhibition at 50 uM after 70 hrs by fluorescent microscopic analysis; assay type: functional
In short: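 Confluent HL cells infected with C. pneumoniae K7 at MOI 0.3 in medium with 1 μg/mL cycloheximide, centrifuged 500 rpm 1 h, then held at 37 °C for 1 h. At 2 h, compound added at 50 μM or DMSO vehicle. After 70 h at 37 °C, inclusions stained and counted in four fields per coverslip under a fluorescence microscope (20×). Inhibition % is relative to mean vehicle counts.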

[2] = Cytotoxicity against human HL cells assessed as cell viability at 50 uM after 72 hrs by resazurin dye based fluorescence assay relative to control; conditions: HL cells, read-out: Activity
In short: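 HL cells grown overnight to confluence, then exposed to compound at 50 μM for 72 h at 37 °C, four parallel replicates. Read-out after 2 h with 20 μM resazurin in PBS, fluorescence at 570/590 nm (ex/em). Viability % is relative to cells in 0.25% DMSO medium. Usnic acid 50 μM as positive control.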

Chlamydia pneumoniae [3] = test: Antichlamydial activity against Chlamydia pneumoniae K7 infected in HL cells after 70 hrs by fluorescent microscopic analysis; assay type: functional, organism-based; conditions: for IC50: K7, HL, 70 h; for MIC90: K7, 70 h
In short: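 HL cells grown to confluence, infected with C. pneumoniae K7 at MOI 0.3 in medium with 1 μg/mL cycloheximide, centrifuged 500 rpm 1 h, then 37 °C 1 h. At 2 h, inoculum replaced by cycloheximide medium with compound at 12 concentrations from 1 nM to 100 μM. Incubated 70 h at 37 °C, stained, and inclusions counted by fluorescence microscopy. Three runs; IC50 from variable-slope sigmoidal fit. Azithromycin 20 nM as positive control.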

SMILES	inhibition at 50 µM (Chlamydia pneumoniae [1])	viability at 72 h, 50 µM [2]	IC50 (Chlamydia pneumoniae [3])	MIC90 (Chlamydia pneumoniae [3])
CC(=O)N[C@H]1CN2CC[C@H](O)[C@@H]2[C@@H](O)[C@@H]1O	59.8%	86.6%	67.2 µM	
CCOC(=O)Oc1c(OC)cc(C(=O)O[C@H]2C[C@H]3CN4CCc5c([nH]c6cc(OC)ccc56)[C@@H]4C[C@H]3[C@@H](C(=O)OC)[C@@H]2OC)cc1OC		67.6%		
C[C@@H]1C[C@H]2CC[C@H](O2)[C@H](C)C(=O)O[C@@H](C)C[C@@H]2CC[C@@H](O2)[C@@H](C)C(=O)O[C@H](C)C[C@H]2CC[C@H](O2)[C@H](C)C(=O)O[C@@H](C)C[C@@H]2CC[C@@H](O2)[C@@H](C)C(=O)O1		23.7%		
C=C[C@](C)(O)CC[C@H]1C(=C)CC[C@H]2C(C)(C)CCC[C@]12C	60%	88.6%	35.5 µM	
CCC1=CC2CN3CCc4c([nH]c5ccccc45)[C@@](C(=O)OC)(C2)C13	68.1%	88.9%	52.6 µM	
COc1c(O)c2c(=O)cc(OC)c3c4c(OC)cc(=O)c5c(O)c(OC)c6c(c(c1CC(C)(O)C6C(C)=O)c23)c54 (configuration not stated)		-0.3%		
O=c1cc(-c2ccccc2)oc2cc(O)ccc12 [7-HYDROXYFLAVONE]		71.1%		
O=C1c2c(O)cc(O)cc2O[C@H](c2ccc(O)c(O)c2)[C@H]1O [(+)-TAXIFOLIN]	13.4%	95.2%		
C=C1CC[C@H]2O[C@]2(C)CC[C@@H]2[C@@H]1CC2(C)C [(-)-CARYOPHYLLENE OXIDE]	35.7%	107%		
Oc1cc(O)c2c(c1)O[C@H](c1ccc(O)c(O)c1)[C@H](O)C2 [(-)-EPICATECHIN]	41.7%	93.4%		
C[C@@]1(CO)[C@H](O)CC[C@@]2(C)[C@H]1CC[C@H]1C[C@@H]3C[C@@]12CC[C@]3(O)CO [APHIDICOLIN]	-3.8%	92.3%		
O=c1cc(-c2ccc(O)cc2)oc2cc(O[C@@H]3O[C@H](CO)[C@@H](O)[C@H](O)[C@H]3O)cc(O)c12 [APIGETRIN]		48.1%		
c1cc2c(cc1[C@H]1OC[C@H]3[C@@H]1CO[C@H]3c1ccc3c(c1)OCO3)OCO2 [ASARININ]		57.1%		
CC(=O)O[C@H]1C(=O)[C@@]2(C)[C@H]([C@H](OC(=O)c3ccccc3)[C@]3(O)C[C@H](O)C(C)=C1C3(C)C)[C@]1(OC(C)=O)CO[C@@H]1C[C@@H]2O [BACCATIN III]		34.6%		
O=C(/C=C/c1ccc(O)c(O)c1)OCCc1ccccc1 [CAFFEIC ACID PHENETHYL ESTER]		46%		
C/C=C(/C)C(=O)O[C@H]1CC[C@@]2(C)[C@@H]3CC[C@H]4[C@]5(O)C[C@H](O)[C@@]6(O)[C@@H](CN7C[C@@H](C)CC[C@H]7[C@@]6(C)O)[C@]5(O)C[C@@]42O[C@]13O [CEVADINE]	39%	98.6%		
CO[C@H]1[C@@H](O)[C@@H](C)O[C@H](O[C@H]2[C@H](Oc3cccc4c(O)c5c(=O)oc6ccc(C)c7c(=O)oc(c34)c5c67)O[C@H](C)[C@H](O)[C@@H]2O)[C@@H]1O [CHARTREUSIN]		4%		
CC(=O)O[C@H]1[C@H]2O[C@]23[C@@H]2CC[C@@H]4C[C@@H](O)CC[C@]4(C)[C@H]2CC[C@]3(C)[C@H]1c1ccc(=O)oc1 [CINOBUFAGIN]		0.2%		
COc1ccc(C(=O)OC2C[C@H]3CC[C@H](C2)N3C)cc1OC (some centres not stated) [CONVOLVAMINE HYDROCHLORIDE]	21.1%	78.8%		
O=c1oc2cc(O)ccc2c2oc3cc(O)ccc3c12 [COUMESTROL]	0%	96.3%		
C[C@@H]1C[C@@H]([C@H](O)CC2CC(=O)NC(=O)C2)C(=O)[C@@H](C)C1 [CYCLOHEXIMIDE]		66.4%		
COc1cc2c(cc1OC)[C@@H]1C(=O)c3ccc4c(c3O[C@@H]1CO2)C=CC(C)(C)O4 [DEGUELIN]		21.6%		
CC1=CC(=O)C2=C(C)CC[C@@H]3[C@H](OC(=O)[C@H]3C)[C@@H]12 [DESACETOXYMATRICARIN]	30.1%	93.9%		
COc1cc(/C=C/c2ccccc2)oc(=O)c1 [DESMETHOXYYANGONIN]	35.7%	89.8%		
C[C@H]1O[C@@H](O[C@H]2[C@@H](O)C[C@H](O[C@H]3[C@@H](O)C[C@H](O[C@H]4CC[C@@]5(C)[C@H](CC[C@@H]6[C@@H]5CC[C@]5(C)[C@@H](C7=CC(=O)OC7)CC[C@]65O)C4)O[C@@H]3C)O[C@@H]2C)C[C@H](O)[C@@H]1O [DIGITOXIN]		0.1%		
CC(C)[C@@]1(NC(=O)[C@@H]2C[C@@H]3c4cccc5[nH]cc(c45)C[C@H]3N(C)C2)O[C@@]2(O)[C@@H]3CCCN3C(=O)[C@H](Cc3ccccc3)N2C1=O [DIHYDROERGOCRISTINE MESYLATE]		2.7%		

SMILES	inhibition at 50 µM (Chlamydia pneumoniae [1])	viability at 72 h, 50 µM [2]	IC50 (Chlamydia pneumoniae [3])	MIC90 (Chlamydia pneumoniae [3])
CC(C)=CCC[C@](C)(O)[C@H]1CC[C@]2(C)[C@@H]1CC[C@@H]1[C@@]3(C)CCC(=O)C(C)(C)[C@@H]3CC[C@]12C [DIPTEROCARPOL]		32.1%		
C[C@@H]1O[C@@H](OC[C@H]2O[C@@H](Oc3cc(O)c4c(c3)O[C@H](c3ccc(O)c(O)c3)CC4=O)[C@H](O)[C@@H](O)[C@@H]2O)[C@H](O)[C@H](O)[C@H]1O [ERIOCITRIN]	8.6%	75.2%		
O=C1C[C@@H](c2ccc(O)c(O)c2)Oc2c1ccc(O[C@@H]1O[C@H](CO)[C@@H](O)[C@H](O)[C@H]1O)c2O [FLAVANOMAREIN]	22.1%	82.6%		
Cc1cc2c(C(C)C)c(O)c(O)c(C=O)c2c(O)c1-c1c(C)cc2c(C(C)C)c(O)c(O)c(C=O)c2c1O [GOSSYPOL]		0.1%		
Cn1c(-c2ccc3c(c2)OCO3)cc(=O)c2ccccc21 [GRAVEOLINE]	5.3%	100%		
COc1ccc2c(c1)[nH]c1c(C)nccc12 [HARMINE HYDROCHLORIDE]	26%	87.3%		
COc1ccc([C@@H]2CC(=O)c3c(O)cc(O[C@@H]4O[C@H](CO[C@@H]5O[C@@H](C)[C@H](O)[C@@H](O)[C@H]5O)[C@@H](O)[C@H](O)[C@H]4O)cc3O2)cc1O [HESPERIDIN]	26.8%	101%		
C=CCc1ccc(O)c(-c2ccc(O)c(CC=C)c2)c1 [HONOKIOL]		8.8%		
O=C1Nc2ccccc2/C1=C1/Nc2ccccc2C1=O [INDIRUBIN]	2%	92.5%		
O=c1c(O[C@@H]2O[C@H](CO)[C@@H](O)[C@H](O)[C@H]2O)c(-c2ccc(O)c(O)c2)oc2cc(O)cc(O)c12 [ISOQUERCETIN]	38%	95.8%		
CC1=C2C(=O)[C@H]3[C@@H](CC=C4C[C@@H](O)CC[C@@]43C)[C@@H]2CC[C@]12O[C@@H]1C[C@H](C)CN[C@H]1[C@H]2C [JERVINE]	74.8%	89.3%	25.6 µM	
CN1CCc2cc(O)c(O)cc2C1Cc1ccc(O)c(O)c1 (configuration not stated) [LAUDANOSOLINE HYDROBROMIDE]		72.8%		
OC[C@@H]1CCCN2CCCC[C@H]12 [LUPININE]	28.2%	98.7%		
COc1c(C)c2c(c(O)c1C/C=C(\C)CCC(=O)O)C(=O)OC2 [MYCOPHENOLIC ACID]	98%	86.6%	0.31 µM	1 µM (≈ 0.32 µg/mL)
CCn1cc(C(=O)O)c(=O)c2ccc(C)nc21 [NALIDIXIC ACID]		15.8%		
C[C@@H]1C/C=C/C=C/C=C/C=C/[C@H](O[C@@H]2O[C@H](C)[C@@H](O)[C@H](N)[C@@H]2O)C[C@@H]2O[C@](O)(C[C@@H](O)C[C@H]3O[C@@H]3/C=C/C(=O)O1)C[C@H](O)[C@H]2C(=O)O [NATAMYCIN]		67.1%		
CC1COc2c(N3CCN(C)CC3)c(F)cc3c(=O)c(C(=O)O)cn1c23 (configuration not stated) [OFLOXACIN]				1.38 µM (≈ 0.499 µg/mL)
CC1(C)CC[C@]2(C(=O)O)CC[C@]3(C)C(=CC[C@@H]4[C@@]5(C)CC[C@H](O)C(C)(C)[C@@H]5CC[C@]43C)[C@@H]2C1 [OLEANOLIC_ACID]		36.3%		
C=C1C(=O)[C@]23[C@H](O)[C@H]1CC[C@H]2[C@@]12CO[C@]3(O)[C@@H](O)[C@@H]1C(C)(C)CC[C@@H]2O [ORIDONIN]		0%		
C[C@]1(C(=O)O)CCC[C@]2(C)c3cc(O)ccc3CC[C@@H]12 [PODOCARIC ACID]		27.9%		
CCCCC[C@H](O)/C=C/C1=C(CCCCCCC(=O)O)C(=O)CC1 [PROSTAGLANDIN B1]	39.8%	109%		
C[C@@H]1C[C@H]2O[C@@H]2/C=C\C=C\C(=O)Cc2c(Cl)c(O)cc(O)c2C(=O)O1 [RADICICOL]		0.6%		
CN1CCc2cc3c(c4c2[C@H]1Cc1ccccc1-4)OCO3 [REMERINE HYDROCHLORIDE]		45.2%		
c1ccc2c3c([nH]c2c1)CNCC3 [TRYPTOLINE]	4.9%	84.8%		
O[C@H]1CCN2Cc3ccccc3N=C12 [VASICINE]	-1.4%	102%		
